Reference: ChEMBL document CHEMBL1157034, “Synthesis of 1-benzyl-3-(5-hydroxymethyl-2-furyl)selenolo[3,2-c]pyrazole derivatives as new anticancer agents” (Eur J Med Chem, 2010)

Assays:
Type in all cases: functional
[1] = test system: MOLT-4; test: Antitumor activity against human MOLT4 cells after 48 hrs by MTT assay; conditions: MOLT-4, 48 h
[2] = Antitumor activity against human […] cells after 48 hrs by MTT assay
[3] = test system: SR; test: Antitumor activity against human SR cells after 48 hrs by MTT assay
[4] = test system: HOP-62; test: Antitumor activity against human HOP62 cells after 48 hrs by MTT assay; conditions: HOP-62, 48 h
[5] = test system: HOP-92; test: Antitumor activity against human HOP92 cells after 48 hrs by MTT assay; conditions: HOP-92, 48 h
[6] = test system: NCI-H23; test: Antitumor activity against human NCI-H23 cells after 48 hrs by MTT assay; conditions: NCI-H23, 48 h
[7] = test system: NCI-H322M; test: Antitumor activity against human NCI-H322M cells after 48 hrs by MTT assay
[8] = test system: COLO 205; test: Antitumor activity against human COLO205 cells after 48 hrs by MTT assay; conditions: COLO 205, 48 h
[9] = test system: HCC 2998; test: Antitumor activity against human HCC2998 cells after 48 hrs by MTT assay; conditions: HCC 2998, 48 h
[10] = test system: HCT-116; test: Antitumor activity against human HCT116 cells after 48 hrs by MTT assay; conditions: HCT-116, 48 h
[11] = test system: HCT-15; test: Antitumor activity against human HCT15 cells after 48 hrs by MTT assay; conditions: HCT-15, 48 h
[12] = test system: HT-29; test: Antitumor activity against human HT-29 cells after 48 hrs by MTT assay; conditions: HT-29, 48 h
[13] = test system: SW-620; test: Antitumor activity against human SW620 cells after 48 hrs by MTT assay; conditions: SW-620, 48 h
[14] = test system: SF-268; test: Antitumor activity against human SF268 cells after 48 hrs by MTT assay; conditions: SF-268, 48 h
[15] = test system: SNB-19; test: Antitumor activity against human SNB19 cells after 48 hrs by MTT assay; conditions: SNB-19, 48 h
[16] = test system: SNB-75; test: Antitumor activity against human SNB75 cells after 48 hrs by MTT assay; conditions: SNB-75, 48 h
[17] = test system: Malme-3M; test: Antitumor activity against human MALME-3M cells after 48 hrs by MTT assay
[18] = test system: SK-MEL-28; test: Antitumor activity against human SK-MEL-28 cells after 48 hrs by MTT assay; conditions: SK-MEL-28, 48 h
[19] = test system: OVCAR-3; test: Antitumor activity against human OVCAR-3 cells after 48 hrs by MTT assay; conditions: OVCAR-3, 48 h
[20] = test system: OVCAR-4; test: Antitumor activity against human OVCAR4 cells after 48 hrs by MTT assay; conditions: OVCAR-4, 48 h
[21] = test system: OVCAR-5; test: Antitumor activity against human OVCAR5 cells after 48 hrs by MTT assay; conditions: OVCAR-5, 48 h
[22] = test system: NCI/ADR-RES; test: Antitumor activity against human NCI/ADR-RES cells after 48 hrs by MTT assay
[23] = test system: 786-0; test: Antitumor activity against human 786-0 cells after 48 hrs by MTT assay; conditions: 786-0, 48 h
[24] = test system: A498; test: Antitumor activity against human A498 cells after 48 hrs by MTT assay; conditions: A498, 48 h
How it was run: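 Cells grown at 37 °C in humidified 5% CO2, seeded at 1×10^4 cells/well, and allowed to attach for 24 h. They were then exposed to a range of concentrations for 48 h, washed with PBS, and given 1 mg/ml MTT for 2 h. Formazan was dissolved in DMSO and read at 570 nm.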

[25] = test system: RXF 393; test: Antitumor activity against human RXF393 cells after 48 hrs by MTT assay; conditions: RXF 393, 48 h
[26] = test system: TK-10; test: Antitumor activity against human TK10 cells after 48 hrs by MTT assay; conditions: TK-10, 48 h
[27] = test system: PC-3; test: Antitumor activity against human PC3 cells after 48 hrs by MTT assay; conditions: PC-3, 48 h
[28] = test system: BT-549; test: Antitumor activity against human BT549 cells after 48 hrs by MTT assay; conditions: BT-549, 48 h
[29] = test system: T47D; test: Antitumor activity against human T47D cells after 48 hrs by MTT assay
[30] = test system: HL-60(TB); test: Antitumor activity against human HL-60(TB) cells after 48 hrs by MTT assay; conditions: HL-60, 48 h
[31] = test system: K562; test: Antitumor activity against human K562 cells after 48 hrs by MTT assay; conditions: K562, 48 h
[32] = read-out: pLC50 (the source's name) (converted)

`OCc1ccc(-c2nn(Cc3ccccc3)c3cc[se]c23)o1` gave a GI50 [1] of 22.9 µM, a CC50 [1, 32] greater than 100 µM and a GI50 [2] of 22.4 µM. The CC50 [2, 32] was greater than 100 µM, the TGI ([2]; read-out: pTGI) was greater than 100 µM and the GI50 [3] was 21.9 µM. The CC50 [3, 32] was greater than 100 µM, the TGI ([3]; read-out: pTGI (converted)) was 63.1 µM and the GI50 [4] was 39.8 µM. For the same compound, the CC50 [4, 32] was greater than 100 µM, the TGI ([4]; read-out: pTGI) was greater than 100 µM and the GI50 [5] was 18.2 µM. For the same compound, the CC50 [5, 32] was greater than 100 µM, the TGI ([5]; read-out: pTGI (converted)) was 79.4 µM and the GI50 [6] was 42.7 µM. The CC50 [6, 32] was greater than 100 µM, the TGI ([6]; read-out: pTGI) was greater than 100 µM and the GI50 [7] was 40.7 µM. The CC50 [7, 32] was greater than 100 µM, the TGI ([7]; read-out: pTGI) was greater than 100 µM and the GI50 [8] was 29.5 µM. The CC50 [8, 32] was greater than 100 µM, the TGI ([8]; read-out: pTGI) was greater than 100 µM and the GI50 [9] was 32.4 µM. The CC50 [9, 32] was greater than 100 µM, the TGI ([9]; read-out: pTGI) was greater than 100 µM and the GI50 [10] was 18.2 µM. For the same compound, the CC50 [10, 32] was greater than 100 µM, the TGI ([10]; read-out: pTGI) was greater than 100 µM and the GI50 [11] was 30.2 µM. It also gave a CC50 [11, 32] greater than 100 µM, a TGI ([11]; read-out: pTGI) greater than 100 µM and a GI50 [12] of 33.9 µM. It also gave a CC50 [12, 32] greater than 100 µM, a TGI ([12]; read-out: pTGI) greater than 100 µM and a GI50 [13] of 35.5 µM. It also gave a CC50 [13, 32] greater than 100 µM, a TGI ([13]; read-out: pTGI) greater than 100 µM and a GI50 [14] of 40.7 µM. For the same compound, the CC50 [14, 32] was greater than 100 µM, the TGI ([14]; read-out: pTGI) was greater than 100 µM and the GI50 [15] was 49 µM. It also gave a CC50 [15, 32] greater than 100 µM, a TGI ([15]; read-out: pTGI) greater than 100 µM and a GI50 [16] of 22.4 µM. It also gave a CC50 [16, 32] greater than 100 µM, a TGI ([16]; read-out: pTGI (converted)) of 100 µM and a GI50 [17] of 25.7 µM. It also gave a CC50 [17, 32] greater than 100 µM, a TGI ([17]; read-out: pTGI) greater than 100 µM and a GI50 [18] of 28.8 µM. For the same compound, the CC50 [18, 32] was greater than 100 µM, the TGI ([18]; read-out: pTGI (converted)) was 91.2 µM and the GI50 [19] was 13.2 µM. It also gave a CC50 [19, 32] greater than 100 µM, a TGI ([19]; read-out: pTGI (converted)) of 79.4 µM and a GI50 [20] of 26.3 µM. It also gave a CC50 [20, 32] greater than 100 µM, a TGI ([20]; read-out: pTGI) greater than 100 µM and a GI50 ([21]; read-out: pGI50 (converted)) of 7.41 µM. The CC50 [21, 32] was greater than 100 µM, the TGI ([21]; read-out: pTGI) was greater than 100 µM and the GI50 ([22]; read-out: pGI50 (converted)) was 25.7 µM. The CC50 [22, 32] was greater than 100 µM, the TGI ([22]; read-out: pTGI) was greater than 100 µM and the GI50 ([23]; read-out: pGI50 (converted)) was 33.1 µM. It also gave a CC50 [23, 32] greater than 100 µM, a TGI ([23]; read-out: pTGI) greater than 100 µM and a GI50 ([24]; read-out: pGI50 (converted)) of 0.162 µM. It also gave a CC50 ([24]; read-out: pLC50 (converted)) of 0.631 µM, a TGI ([24]; read-out: pTGI) of 0.324 µM and a GI50 ([25]; read-out: pGI50 (converted)) of 11.5 µM. The CC50 [25, 32] was greater than 100 µM, the TGI ([25]; read-out: pTGI) was 51.3 µM and the GI50 ([26]; read-out: pGI50 (converted)) was 1.7 µM. For the same compound, the CC50 [26, 32] was greater than 100 µM, the TGI ([26]; read-out: pTGI) was greater than 100 µM and the GI50 ([27]; read-out: pGI50 (converted)) was 27.5 µM. It also gave a CC50 [27, 32] greater than 100 µM, a TGI ([27]; read-out: pTGI) greater than 100 µM and a GI50 [28] of 25.1 µM. The CC50 [28, 32] was greater than 100 µM, the TGI ([28]; read-out: pTGI (converted)) was 95.5 µM and the GI50 [29] was 21.4 µM. The CC50 [29, 32] was greater than 100 µM, the TGI ([29]; read-out: pTGI (converted)) was 89.1 µM and the GI50 [30] was 19.5 µM. It also gave a CC50 [30, 32] greater than 100 µM, a TGI ([30]; read-out: pTGI (converted)) of 49 µM and a GI50 [31] of 25.1 µM. For the same compound, the CC50 [31, 32] was greater than 100 µM and the TGI ([31]; read-out: pTGI) was greater than 100 µM.
